Values joined by “and” are separate entries in the source; they are usually repeats but may differ in a detail not shown here. Equal values may be shown once. Values belong to the compound of their own block, whether it stands above or below them. Where a SMILES comes first, the peptide text is derived from it. The star is where a group is joined. X1 = O=C(ON1C(=O)CCC1=O)c1cccc(-c2c3ccc(=O)cc-3oc3cc(O)ccc23)c1C(=O)*
Tests used:
[1] = target: T1, E3 ubiquitin-protein ligase XIAP (Homo sapiens, UniProt P98170); test: Compound was tested for inhibitory activity towards XIAP BIR3 protein
T1 sequence (P98170 whole entry): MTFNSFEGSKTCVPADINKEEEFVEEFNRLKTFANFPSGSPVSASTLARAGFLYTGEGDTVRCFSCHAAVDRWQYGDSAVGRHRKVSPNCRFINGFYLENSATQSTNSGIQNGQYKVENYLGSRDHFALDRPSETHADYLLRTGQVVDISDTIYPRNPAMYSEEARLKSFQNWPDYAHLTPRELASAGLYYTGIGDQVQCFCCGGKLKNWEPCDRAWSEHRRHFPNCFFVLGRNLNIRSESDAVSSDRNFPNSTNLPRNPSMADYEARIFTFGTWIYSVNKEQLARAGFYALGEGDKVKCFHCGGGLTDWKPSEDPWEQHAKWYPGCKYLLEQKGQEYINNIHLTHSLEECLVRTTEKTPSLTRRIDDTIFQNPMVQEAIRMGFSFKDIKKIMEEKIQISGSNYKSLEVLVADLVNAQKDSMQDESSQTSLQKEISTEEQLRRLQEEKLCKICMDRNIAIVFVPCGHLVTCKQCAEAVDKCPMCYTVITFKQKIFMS

[2] = target: T1, E3 ubiquitin-protein ligase XIAP; test: Dissociation constant for XIAP BIR3 protein in FP-based binding assay
[3] = target: T1, E3 ubiquitin-protein ligase XIAP; test: Dissociation constant for XIAP BIR3 protein using different binding assay
[4] = test system: PC-3; test: Compound was tested for inhibition of PC-3 prostate cancer cells; type: functional, cell-based; conditions: Homo sapiens
Outline: (§1)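 WST-1 growth assay: 5000 cells/well in medium with 10% FBS, serial compound concentrations in triplicate for 4–5 days (five days per legend); WST-1 added 1–3 h at 37 °C, absorbance 450 nm corrected at 650 nm. Growth as % of vehicle-control absorbance; IC50 by sigmoid curve fit; experiment repeated three times.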

[5] = test system: PC-3; test: Activation of caspase-9 by embelin in PC-3 prostate cancer cells at a concentration of 20 uM; type: functional, Homo sapiens
Outline: (§2)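 PC-3 cells seeded 1 × 10^6 per well, exposed to compound or DMSO vehicle for 42 h; parallel control had pan-caspase inhibitor Z-VAD-FMK added 5 min before compound. Cells in complete medium labeled with Red-LEHD-FMK 0.5 h at 37 °C, 5% CO2, washed; active caspase-9 scored by flow cytometry in PI channel as % positive cells.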

[6] = test system: Jurkat; test: Inhibitory concentration of compound against Jurkat-Vec cells; type: functional, cell-based; conditions: Homo sapiens
Outline: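 Stably vector-transfected Jurkat T cells kept in RPMI 1640 with 10% fetal calf serum and 1 µg/mL puromycin; growth read by WST-1 as for prostate lines: 5000 cells/well, triplicate concentrations, 4–5 days, absorbance 450/650 nm versus vehicle control, IC50 from sigmoid fit.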

[7] = test system: WI-38; test: Inhibitory concentration of compound against growth of WI-38 cells in vitro; type: functional, cell-based; conditions: Homo sapiens; outline: as §1
[8] = test system: PC-3; test: Percent of PC-3 cells stained for activated caspase-9 after incubation with 20 uM of compound for 42h; type: functional, Homo sapiens; outline: as §2
[9] = test system: Jurkat; test: Induction of apoptosis by etoposide in Jurkat vec cells at a dose of 2.5 uM for 72 h; type: functional, Homo sapiens
Outline: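 Stably vector-transfected Jurkat cells exposed to etoposide 2.5 µM for 72 h in the cell growth assay; reported as % of cells killed.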

[10] = test system: LNCaP; test: Compound was tested for inhibition of LnCap prostate cancer cells; type: functional, cell-based; conditions: Homo sapiens; outline: as §1
[11] = test system: PC-3; test: Inhibitory concentration of compound against growth of PC-3 cells in vitro; type: functional, cell-based; conditions: Homo sapiens; outline: as §1
[12] = test system: PC-3; test: Induction of apoptosis by embelin in PC-3 prostate cancer cells at a concentration of 50 uM for 48 h; type: functional, Homo sapiens
Outline: (§3)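 PC-3 cells, 1 × 10^6 per well, treated in triplicate with compound for 48 h, trypsinized, PBS-washed, stained with Annexin V-FITC plus propidium iodide; flow cytometry, reported as % Annexin V-FITC-positive apoptotic cells; three separate experiments.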

[13] = test system: PC-3; test: Percent of PC-3 cells underwent apoptosis after incubation with 50 uM of compound for 48 hr; type: functional, Homo sapiens; outline: as §3
[14] = test system: PC-3; test: Induction of apoptosis by embelin in PC-3 prostate cancer cells at a concentration of 25 uM for 48 h; type: functional, Homo sapiens; outline: as §3
[15] = test system: PC-3; test: Percent of PC-3 cells underwent apoptosis after incubation with 25 uM of compound for 48 hr; type: functional, Homo sapiens; outline: as §3
[16] = test system: PC-3; test: Percent of PC-3 cells stained for activated caspase-9 after incubation with 40 uM of compound for 42h; type: functional, Homo sapiens; outline: as §2
[17] = test system: PrEC; test: Selectivity in normal human prostate epithelial cells (PrEC); type: functional, cell-based; outline: as §1
[18] = test system: PrEC; test: Inhibitory concentration of compound against growth of PrEC cells in vitro; type: functional, cell-based; conditions: Homo sapiens; outline: as §1
[19] = test system: LNCaP; test: Inhibitory concentration of compound against growth of LNCaP cells in vitro; type: functional, cell-based; conditions: Homo sapiens; outline: as §1
[20] = test system: PC-3; test: Activation of caspase-9 by embelin in PC-3 prostate cancer cells at a concentration of 40 uM; type: functional, Homo sapiens; outline: as §2
[21] = test system: WI-38 5000; test: Selectivity in normal human fibroblast cell line, WI-38 cells; type: functional, cell-based; outline: as §1
[22] = test system: Jurkat; test: Percent of Jurkat-Vec cells killed after 72 hr of 2.5 uM of compound administration; type: cell-based; conditions: human
Outline: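 Jurkat T cells stably carrying empty vector, kept in RPMI 1640 with 10% fetal calf serum and 1 µg/mL puromycin at 37 °C, 5% CO2. Cell growth assay at 5000 cells/well in 10% FBS medium, drug added in triplicate for 72 h. WST-1 then added for 1-3 h at 37 °C. Absorbance read at 450 nm, corrected at 650 nm, and compared with vehicle-control wells.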

[23] = test system: Jurkat; test: Percent of Jurkat-XIAP cells killed after 72 hr of 10 uM of compound administration; conditions: human
[24] = test system: Jurkat; test: Percent of Jurkat-XIAP cells killed after 72 hr of 2.5 uM of compound administration; conditions: human

IC50 [1]: 0.57 µM
SMILES: C[C@H](N)C(=O)N[C@@H](CCCNC(=N)N)C(=O)N1CCC[C@H]1C(=O)N[C@@H](Cc1ccccc1)C(=O)N[C@@H](C)C(=O)N[C@@H](CCC(N)=O)C(=O)N[C@@H](CCCCNC(=O)c1c(C(=O)ON2C(=O)CCC2=O)cccc1-c1c2ccc(=O)cc-2oc2cc(O)ccc12)C(=O)O (H-ARPFAQK(X1)-OH)

Kd [2]: 0.038 µM | Kd [3]: 0.02 µM
SMILES: C[C@H](N)C(=O)N[C@@H](CCCNC(=N)N)C(=O)N1CCC[C@H]1C(=O)N[C@@H](Cc1ccccc1)C(=O)N[C@@H](C)C(=O)N[C@@H](CCC(N)=O)C(=O)N[C@@H](CCCCN)C(=O)O (H-ARPFAQK-OH)

IC50 [1]: 4.1 µM | IC50 [4]: 3.7 µM | IC50 [6]: 20 µM | IC50 [10]: 5.7 µM | IC50 [11]: 3.7 µM | IC50 [19]: 5.7 µM
SMILES: CCCCCCCCCCCC1=C(O)C(=O)C=C(O)C1=O [EMBELIN]
Induction [5]: 33% | IC50 [7]: 19.3 µM | Staining [8]: 33% | Induction [9]: 94.3% and 59% | Induction [12]: 75% | Apoptosis [13]: 75% | Induction [14]: 30% | Apoptosis [15]: 30% | Staining [16]: 62.1% | IC50 [17]: 20.1 µM | IC50 [18]: 20.1 µM | Induction [20]: 62.1% | IC50 [21]: 19.3 µM

SMILES: COc1cc([C@@H]2c3cc4c(cc3[C@@H](O[C@@H]3O[C@@H]5CO[C@@H](C)O[C@H]5[C@H](O)[C@H]3O)[C@H]3COC(=O)[C@H]23)OCO4)cc(OC)c1O [ETOPOSIDE]
Death [22]: 94.3% | Death [23]: 85% | Death [24]: 59%

Source: ChEMBL document CHEMBL1148304, “Discovery of embelin as a cell-permeable, small-molecular weight inhibitor of XIAP through structure-based computational screening of a traditional herbal medicine three-dimensional structure database” (J Med Chem, 2004)
